From ChEMBL document CHEMBL1147685, “Synthesis and SAR of 1,9-dihydro-9-hydroxypyrazolo[3,4-b]quinolin-4-ones as novel, selective c-Jun N-terminal kinase inhibitors” (Bioorg Med Chem Lett, 2006)

Legend:
[1] = target: Mitogen-activated protein kinase 8 (Homo sapiens, UniProt P45983); test: Inhibition of JNK1
[2] = target: c-Jun N-terminal kinase, JNK (Homo sapiens, UniProt P45983+P53779+P45984); test: Inhibition of TNF-alpha-stimulated cJun phosphorylation in HepG2 cells; type: functional, cell-based
How it was run: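 Cell-based ELISA in HepG2 cells detecting phospho-c-Jun after TNFa stimulation. Inhibition of c-Jun phosphorylation read out and expressed as IC50.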

[3] = Stability in human liver microsome after 30 mins; type: ADME; details: liver microsomes, read-out: Stability
How it was run: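 Parent compound incubated with human liver microsomes for 30 min. Percentage of parent recovered afterwards was measured.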

MAP kinase p38 = MAP kinase p38 (Homo sapiens, UniProt O15264+Q15759+Q16539+P53778); test: Inhibition of p38; type: protein assay
[4] = target: Mitogen-activated protein kinase 9 (Homo sapiens, UniProt P45984); test: Inhibition of JNK2
[5] = target: Mitogen-activated protein kinase 1 (Homo sapiens, UniProt P28482); test: Inhibition of ERK2
Chain of Mitogen-activated protein kinase 1 (P28482 whole entry): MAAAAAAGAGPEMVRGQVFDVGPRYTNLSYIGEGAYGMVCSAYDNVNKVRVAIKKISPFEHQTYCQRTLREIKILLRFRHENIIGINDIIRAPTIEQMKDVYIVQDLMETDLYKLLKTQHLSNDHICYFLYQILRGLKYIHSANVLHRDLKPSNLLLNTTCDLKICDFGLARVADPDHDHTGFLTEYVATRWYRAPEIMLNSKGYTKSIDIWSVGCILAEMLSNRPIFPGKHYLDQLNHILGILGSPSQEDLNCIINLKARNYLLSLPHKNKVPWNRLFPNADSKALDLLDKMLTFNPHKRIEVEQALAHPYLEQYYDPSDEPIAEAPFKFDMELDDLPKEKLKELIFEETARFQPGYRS

Chain of Mitogen-activated protein kinase 8 (P45983 whole entry): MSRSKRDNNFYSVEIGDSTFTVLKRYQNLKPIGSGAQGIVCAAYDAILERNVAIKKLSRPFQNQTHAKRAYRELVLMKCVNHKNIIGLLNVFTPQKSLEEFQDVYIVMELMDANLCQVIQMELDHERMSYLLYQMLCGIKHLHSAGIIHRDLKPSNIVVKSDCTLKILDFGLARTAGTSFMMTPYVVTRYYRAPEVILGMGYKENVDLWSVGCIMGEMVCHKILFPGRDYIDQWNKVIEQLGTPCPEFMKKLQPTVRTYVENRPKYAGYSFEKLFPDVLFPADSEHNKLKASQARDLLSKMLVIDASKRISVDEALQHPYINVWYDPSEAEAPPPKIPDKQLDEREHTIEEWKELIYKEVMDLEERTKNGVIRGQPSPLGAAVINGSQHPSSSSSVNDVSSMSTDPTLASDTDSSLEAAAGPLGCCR
Chain of Mitogen-activated protein kinase 9 (P45984 whole entry): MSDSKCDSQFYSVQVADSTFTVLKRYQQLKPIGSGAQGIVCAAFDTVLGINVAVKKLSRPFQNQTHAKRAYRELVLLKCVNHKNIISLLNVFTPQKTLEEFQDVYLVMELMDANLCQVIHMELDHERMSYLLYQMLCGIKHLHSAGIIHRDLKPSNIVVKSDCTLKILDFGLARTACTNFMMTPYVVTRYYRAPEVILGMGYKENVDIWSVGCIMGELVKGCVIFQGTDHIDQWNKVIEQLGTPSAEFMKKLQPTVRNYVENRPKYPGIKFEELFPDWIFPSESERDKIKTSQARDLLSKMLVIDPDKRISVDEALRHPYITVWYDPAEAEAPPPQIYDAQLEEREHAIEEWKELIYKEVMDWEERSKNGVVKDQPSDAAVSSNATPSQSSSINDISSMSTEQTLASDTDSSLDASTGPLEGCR

| SMILES | IC50 [1] | IC50 [2] | also measured |
| --- | --- | --- | --- |
| Cc1nn(C)c2c1c(=O)c1cc(Cl)ccc1n2OC(C)C | > 10 µM |  |  |
| Cn1nc(C(C)(C)C)c2c(=O)c3cc(Cl)ccc3n(O)c21 | > 10 µM |  |  |
| COc1cc(Cl)cc2c(=O)c3c(C(F)(F)F)nn(C)c3n(O)c12 | > 10 µM |  |  |
| Cc1nn(C)c2c1c(=O)c1cc(-c3cc[nH]n3)ccc1n2O | > 10 µM |  |  |
| COn1c2ccc(Cl)cc2c(=O)c2c(C)nn(C)c21 | 4.59 µM | 19.4 µM |  |
| Cc1nn(C)c2c1c(=O)c1cc(-c3ccccc3)ccc1n2O | > 10 µM |  |  |
| Cn1nc(C(F)(F)F)c2c(=O)c3cc(Cl)c(Cl)cc3n(O)c21 | 5.14 µM | > 30 µM |  |
| CC(=O)NCCc1nn(C)c2c1c(=O)c1cc(Cl)ccc1n2O | 0.78 µM | > 30 µM |  |
| Cc1nn(C)c2c1c(=O)c1cc(Cl)ccc1n2OCc1ccccc1 | > 10 µM |  |  |
| CC(C)c1nn(C)c2c1c(=O)c1cc(Cl)ccc1n2O | 2.64 µM | > 30 µM |  |
| CCOC(=O)Cn1nc(C)c2c(=O)c3cc(Cl)ccc3n(O)c21 | 7.64 µM | > 30 µM |  |
| Cc1nn(C)c2c1c(=O)c1cc(Br)ccc1n2O | 0.92 µM | > 30 µM |  |
| CCOC(=O)NCCc1nn(C)c2c1c(=O)c1cc(Cl)ccc1n2O | 0.43 µM | > 30 µM |  |
| Cn1nc(CCCC(=O)O)c2c(=O)c3cc(Cl)ccc3n(O)c21 | 2.74 µM | > 30 µM |  |
| CCCc1nn(C)c2c1c(=O)c1cc(Cl)ccc1n2O | 1.31 µM | 26.6 µM |  |
| CCOn1c2ccc(Cl)cc2c(=O)c2c(C)nn(C)c21 | 2.78 µM | 10.6 µM |  |
| CNC(=O)Cn1nc(C)c2c(=O)c3cc(Cl)ccc3n(O)c21 | 8.77 µM | > 30 µM |  |
| Cn1nc(CCC(=O)O)c2c(=O)c3cc(Cl)ccc3n(O)c21 | > 10 µM |  |  |

| SMILES | IC50 [1] | IC50 [2] | also measured |
| --- | --- | --- | --- |
| Cn1nc(-c2ccc(N)cc2)c2c(=O)c3cc(Cl)ccc3n(O)c21 | > 10 µM |  |  |
| CCNC(=O)NCCCc1nn(C)c2c1c(=O)c1cc(Cl)ccc1n2O | 0.5 µM | > 30 µM |  |
| COCCc1nn(C)c2c1c(=O)c1cc(Cl)ccc1n2O | 2.41 µM | 14.7 µM |  |
| Cn1c2[n+]([O-])c3ccc(Cl)cc3c(=O)c-2c2n1C(=O)NCC2 | 0.29 µM | 0.85 µM |  |
| Cc1nn(C)c2nc3ccc(Cl)cc3c(O)c12 | > 10 µM |  |  |
| Cc1nn(CC(=O)O)c2c1c(=O)c1cc(Cl)ccc1n2O | 4.41 µM | > 30 µM |  |
| COC(=O)c1nn(C)c2c1c(=O)c1cc(Cl)ccc1n2O | > 10 µM |  |  |
| Cc1nn(CCO)c2c1c(=O)c1cc(Cl)ccc1n2O | 7.67 µM | > 30 µM |  |
| CCCCc1nn(C)c2c1c(=O)c1cc(Cl)ccc1n2O | 0.52 µM | > 30 µM |  |
| Cc1nn(C)c2c1c(=O)c1cc(Cl)ccc1n2OC1CCCC1 | > 10 µM |  |  |
| Cc1nn(C)c2c1c(=O)c1ccccc1n2O | > 10 µM |  |  |
| Cn1nc(CCN)c2c(=O)c3cc(Cl)ccc3n(O)c21 | 2.83 µM | > 30 µM |  |
| Cc1nn(C)c2c1c(=O)c1cc(Cl)ccc1n2O |  | > 30 µM | remaining at 0.5 h [3]: 100%; IC50 (MAP kinase p38): > 50 µM; IC50 [4]: 3.1 µM; IC50 [5]: > 50 µM |
| CN(C)c1cc2c(cc1Cl)c(=O)c1c(C(F)(F)F)nn(C)c1n2O | > 10 µM |  |  |
| CNC(=O)CCCc1nn(C)c2c1c(=O)c1cc(Cl)ccc1n2O | 0.75 µM | > 30 µM |  |
| CCn1nc(C)c2c(=O)c3cc(Cl)ccc3n(O)c21 | 4.19 µM | > 30 µM |  |
| CCc1nn(C)c2c1c(=O)c1cc(Cl)ccc1n2O | 0.96 µM | 32 µM |  |
| Cn1nc(C(F)(F)F)c2c(=O)c3c(Cl)c(Cl)ccc3n(O)c21 | > 10 µM |  |  |
